# In paper PMC5538437 (Genes & Development, 2017):
# Residue numbers refer to the chain shown, from its start. In names and notes the source's numbering stands.
# B1: GYF1 NC*: GYF1 L60D, F65D, V68D; non-canonical mutant (protein, UniProt O75420 1-1035, looked up, variant L60D F65D V68D)
# GRB10-interacting GYF protein …: MAAETLNFGPEWLRALSGGGSVASPPPSPAMPKYKLADYRYGREEMLALYVKENKVPEEDQDKEDAADLQDEPLQPLALEPLTEEEQRNFSLSVNSVAVLRLMGKGAGPPLAGTSRGRGSTRSRGRGRGDSCFYQRSIEEGDGAFGRSPREIQRSQSWDDRGERRFEKSARRDGARCGFEEGGAGPRKEHARSDSENWRSLREEQEEEEEGSWRLGAGPRRDGDRWRSASPDGGPRSAGWREHGERRRKFEFDLRGDRGGCGEEEGRGGGGSSHLRRCRAPEGFEEDKDGLPEWCLDDEDEEMGTFDASGAFLPLKKGPKEPIPEEQELDFQGLEEEEEPSEGLEEEGPEAGGKELTPLPPQEEKSSSPSPLPTLGPLWGTNGDGDETAEKEPPAAEDDIRGIQLSPGVGSSAGPPGDLEDDEGLKHLQQEAEKLVASLQDSSLEEEQFTAAMQTQGLRHSAAATALPLSHGAARKWFYKDPQGEIQGPFTTQEMAEWFQAGYFSMSLLVKRGCDEGFQPLGEVIKMWGRVPFAPGPSPPPLLGNMDQERLKKQQELAAAALYQQLQHQQFLQLVSSRQLPQCALREKAALGDLTPPPPPPPQQQQQQLTAFLQQLQALKPPRGGDQNLLPTMSRSLSVPDSGRLWDVHTSASSQSGGEASLWDIPINSSTQGPILEQLQLQHKFQERREVELRAKREEEERKRREEKRRQQQQEEQKRRQEEEELFRRKHVRQQELLLKLLQQQQAVPVPPAPSSPPPLWAGLAKQGLSMKTLLELQLEGERQLHKQPPPREPARAQAPNHRVQLGGLGTAPLNQWVSEAGPLWGGPDKSGGGSSGLGLWEDTPKSGGSLVRGLGLKNSRSSPSLSDSYSHLSGRPIRKKTEEEEKLLKLLQGIPRPQDGFTQWCEQMLHTLSATGSLDVPMAVAILKEVESPYDVHDYIRSCLGDTLEAKEFAKQFLERRAKQKASQQRQQQQEAWLSSASLQTAFQANHSTKLGPGEGSKAKRRALMLHSDPSILGYSLHGSSGEIESVDDY
# B2: GYF1 A1*: GYF1 P76D, L77A; auxiliary site 1 mutant (protein, UniProt O75420 1-1035, looked up, variant P76D L77A)
# GRB10-interacting GYF protein …: B1 GRB10-interacting GYF protein … with D60L, D65F, D68V, P76D, L77A
# B3: GYF2 NC*: GYF2 L62D, F67D, I70D; non-canonical mutant (protein, UniProt Q6Y7W6 2-1299, looked up, variant L62D F67D I70D)
# GRB10-interacting GYF protein …: AAETQTLNFGPEWLRALSSGGSITSPPLSPALPKYKLADYRYGREEMLALFLKDNKIPSDDLDKEDLPDLQEEPLPPLALVPFTEEEQRNFSMSVNSAAVLRLTGRGGGGTVVGAPRGRSSSRGRGRGRGECGFYQRSFDEVEGVFGRGGGREMHRSQSWEERGDRRFEKPGRKDVGRPNFEEGGPTSVGRKHEFIRSESENWRIFREEQNGEDEDGGWRLAGSRRDGERWRPHSPDGPRSAGWREHMERRRRFEFDFRDRDDERGYRRVRSGSGSIDDDRDSLPEWCLEDAEEEMGTFDSSGAFLSLKKVQKEPIPEEQEMDFRPVDEGEECSDSEGSHNEEAKEPDKTNKKEGEKTDRVGVEASEETPQTSSSSARPGTPSDHQSQEASQFERKDEPKTEQTEKAEEETRMENSLPAKVPSRGDEMVADVQQPLSQIPSDTASPLLILPPPVPNPSPTLRPVETPVVGAPGMGSVSTEPDDEEGLKHLEQQAEKMVAYLQDSALDDERLASKLQEHRAKGVSIPLMHEAMQKWYYKDPQGEIQGPFNNQEMAEWFQAGYFTMSLLVKRACDESFQPLGDIMKMWGRVPFSPGPAPPPHMGELDQERLTRQQELTALYQMQHLQYQQFLIQQQYAQVLAQQQKAALSSQQQQQLALLLQQFQTLKMRISDQNIIPSVTRSVSVPDTGSIWELQPTASQPTVWEGGSVWDLPLDTTTPGPALEQLQQLEKAKAAKLEQERREAEMRAKREEEERKRQEELRRQQEEILRRQQEEERKRREEEELARRKQEEALRRQREQEIALRRQREEEERQQQEEALRRLEERRREEEERRKQEELLRKQEEEAAKWAREEEEAQRRLEENRLRMEEEAARLRHEEEERKRKELEVQRQKELMRQRQQQQEALRRLQQQQQQQQLAQMKLPSSSTWGQQSNTTACQSQATLSLAEIQKLEEERERQLREEQRRQQRELMKALQQQQQQQQQKLSGWGNVSKPSGTTKSLLEIQQEEARQMQKQQQQQQQHQQPNRARNNTHSNLHTSIGNSVWGSINTGPPNQWASDLVSSIWSNADTKNSNMGFWDDAVKEVGPRNSTNKNKNNASLSKSVGVSNRQNKKVEEEEKLLKLFQGVNKAQDGFTQWCEQMLHALNTANNLDVPTFVSFLKEVESPYEVHDYIRAYLGDTSEAKEFAKQFLERRAKQKANQQRQQQQLPQQQQQQPPQQPPQQPQQQDSVWGMNHSTLHSVFQTNQSNNQQSNFEAVQSGKKKKKQKMVRADPSLLGFSVNASSERLNMGEIETLDDY
# B4: GYF2 A1*: GYF2 P78D, L79A; auxiliary site 1 mutant (protein, UniProt Q6Y7W6 2-1299, looked up, variant P78D L79A)
# GRB10-interacting GYF protein …: B3 GRB10-interacting GYF protein … with D61L, D66F, D69I, P77D, L78A
# Test system: 4EHP
# Experiment: Pull-down / coimmunoprecipitation with 4EHP in HEK293T cell lysates
# Type: binding, human
# Settings: HEK293T cells, GFP-tagged protein and V5-SBP-4EHP, Western blot
# Procedure, shortened: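 Streptavidin-bead pull-down from RNase A-treated HEK293T lysates of cells expressing V5-SBP-tagged 4EHP or eIF4E (wild type or mutants). Co-bound endogenous GYF2, 4E-T and 4E-BP1 were probed; for 4EHP, co-expressed GFP-4E-BP1 was also probed, with V5-SBP-MBP as negative control. Inputs and bound fractions were analysed by Western blot with anti-V5, anti-GFP, anti-GYF2 and other antibodies, using ECL detection.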
row,Molecule,"interaction with 4EHP in cells, overexpressed binding partner"
1,"4E-BP1 C: 4E-BP1 Y54A, L59A; canonical motif mutant",abolished its interaction with 4EHP
2,B1,did not affect binding to overexpressed 4EHP in human cells
3,B2,did not affect binding to overexpressed 4EHP in human cells
4,B3,did not affect binding to overexpressed 4EHP in human cells
5,B4,did not affect binding to overexpressed 4EHP in human cells
